Consider 18 molecules from ChEMBL document CHEMBL4014335, “Activation of Phenyl 4-(2-Oxo-3-alkylimidazolidin-1-yl)benzenesulfonates Prodrugs by CYP1A1 as New Antimitotics Targeting Breast Cancer Cells” (J Med Chem, 2017).

The subject of one test is HT-29. Description: Antiproliferative activity against human HT-29 cells after 48 hrs by SRB assay. In kind it is functional, cell-based. Particulars: HT-29, 48 h. The gist of the method:
(§1)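 SRB assay run as in the NCI screen with slight modifications. Seeding: HT-29 5.0 x 10^3, M21 3.5 x 10^3, MCF7 7.5 x 10^3 cells; cells preincubated 24 h. Drug in DMSO added at 0.75 to 1.0 x 10^5 nM for 48 h. TCA fixation, sulforhodamine B staining, absorbance 530-565 nm. At least two experiments in triplicate; runs accepted only when relative SD < 10%.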
A general note: In SRB staining, fixed cells bind dye roughly in proportion to their protein.

The test system of another test is M21. Description: Antiproliferative activity against human M21 cells after 48 hrs by SRB assay. In kind it is functional, cell-based. Particulars: M21, 48 h. In outline:
as §1

Another test relates to MCF7. Description: Antiproliferative activity against human MCF7 cells after 48 hrs by SRB assay. In kind it is functional, cell-based. Particulars: MCF7, 48 h. The gist of the method: as §1
Test [1] can be described thus: Selectivity ratio of IC50 for human HT-29 cells to IC50 for human MCF7 cells. The test is classed as functional. The gist of the method:
(§2)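 Ratio is IC50 in reference line over IC50 in sensitive line. […] Cells in DMEM with 5% calf serum at 37 °C. At least two experiments, triplicate cultures; assay accepted when relative SD < 10%.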

A short description of test [2]: Selectivity ratio of IC50 for human M21 cells to IC50 for human MCF7 cells. In kind it is functional. The gist of the method: as §2

`CCCN1CCN(c2ccc(S(=O)(=O)Oc3ccccc3C)cc2)C1=O`: the IC50 in the test with HT-29, with M21 and in the test on MCF7 was greater than 100 µM each time.
For `CCCN1CCN(c2ccc(S(=O)(=O)Oc3cccc(F)c3)cc2)C1=O`, the concentration for half-maximal inhibition (IC50) is 18 µM in the test with HT-29, 12 µM in the test with M21 and 24 µM in the test on MCF7. The “Ratio IC50” value in test [1] is 0.8; in test [2], 0.5.
For the molecule `COc1ccc(OS(=O)(=O)c2ccc(N3CCN(C)C3=O)cc2)cc1OC`, the concentration for half-maximal inhibition (IC50) with HT-29 was 12 µM; with M21 it was 8.5 µM; in the test on MCF7, 12 µM. Also, the “Ratio IC50” value in test [1] amounted to 1; in test [2], 0.72.
Turning to `CCN1CCN(c2ccc(S(=O)(=O)Oc3cccc(Br)c3)cc2)C1=O`, the IC50 worked out at 3.8 µM with HT-29, 3.4 µM with M21 and 2.5 µM in the test on MCF7. Also, the entries for the “Ratio IC50” value in test [1] and in test [2] were 1.5 and 1.4, respectively.
With `CCCN1CCN(c2ccc(S(=O)(=O)Oc3ccc(OC)c(OC)c3)cc2)C1=O`, the half-inhibitory concentration (IC50) in the test with HT-29 stood at 14 µM; in the test on M21 it was 28 µM; in the test on MCF7 it was 6.8 µM. For the same molecule, the “Ratio IC50” value in test [1] is on record as 2; in test [2] it was 4.1.
In the same order, the values of `Cc1ccc(OS(=O)(=O)c2ccc(N3CCN(C)C3=O)cc2)c(C)c1` are 3 µM, 1.8 µM, 2.5 µM, 1.2 and 0.7.
Consider `CN1CCN(c2ccc(S(=O)(=O)Oc3cccc(Br)c3)cc2)C1=O`, for which the figures for the IC50 with HT-29, in the test on M21 and with MCF7 were 1.3 µM, 1.3 µM and 1.5 µM, respectively. Besides, the “Ratio IC50” value was determined as 0.8 in test [1] and 0.9 in test [2].
Consider `CCCN1CCN(c2ccc(S(=O)(=O)Oc3cccc(Cl)c3)cc2)C1=O`, for which the IC50 came out at 13 µM in the test with HT-29, 8.6 µM in the test on M21 and 0.38 µM with MCF7. Further, the “Ratio IC50” value in test [1] stood at 34; in test [2], 23.
On to `CN1CCN(c2ccc(S(=O)(=O)Oc3ccc(Cl)cc3)cc2)C1=O`, for which the IC50 in the test with HT-29 was 12 µM; in the test with M21, 43 µM; with MCF7, greater than 100 µM.
In the case of `CCc1ccccc1OS(=O)(=O)c1ccc(N2CCN(C)C2=O)cc1`, the IC50 in the test on HT-29 is 4.6 µM; in the test on M21, 2.3 µM; with MCF7 it was 26 µM. The “Ratio IC50” value in test [1] turned out to be 0.2; in test [2], 0.1.
For `CN1CCN(c2ccc(S(=O)(=O)Oc3cccc([N+](=O)[O-])c3)cc2)C1=O`, the concentration for half-maximal inhibition (IC50) with HT-29 was 26 µM; with M21 it was 23 µM; in the test on MCF7, greater than 100 µM.
In the same order, the values of `CCN1CCN(c2ccc(S(=O)(=O)Oc3cccc(F)c3)cc2)C1=O` are greater than 100 µM, 11 µM and greater than 100 µM.
In the same order, the values of `CCN1CCN(c2ccc(S(=O)(=O)Oc3ccccc3OC)cc2)C1=O` are greater than 100 µM, greater than 100 µM and greater than 100 µM.
In the same order, the values of `CCCN1CCN(c2ccc(S(=O)(=O)Oc3c(Cl)cc(Cl)cc3Cl)cc2)C1=O` are 56 µM, 56 µM and greater than 100 µM.
Consider `CCN1CCN(c2ccc(S(=O)(=O)Oc3ccc(OC)cc3)cc2)C1=O`, for which the values for the half-maximal inhibitory concentration (IC50) in the test on HT-29, in the test with M21 and in the test with MCF7 were 60 µM, 26 µM and greater than 100 µM, respectively.
In the same order, the values of `Cc1ccc(OS(=O)(=O)c2ccc(N3CCN(C)C3=O)cc2)cc1` are greater than 100 µM, greater than 100 µM and greater than 100 µM.
On the same counts, the results for `CN1CCN(c2ccc(S(=O)(=O)Oc3cccc(F)c3)cc2)C1=O` are greater than 100 µM, 5.8 µM and greater than 100 µM.
As for `CN1CCN(c2ccc(S(=O)(=O)Oc3ccc(F)cc3)cc2)C1=O`, the IC50 with HT-29, in the test on M21 and in the test with MCF7 was greater than 100 µM in each case.

The IC50 is the concentration that gives 50% inhibition. Lower therefore signals higher potency.
